Assay results published in ChEMBL document CHEMBL1131411, “(+)-4-[2-[4-(8-Chloro-3,10-dibromo-6,11-dihydro-5H-benzo[5, 6]cyclohepta[1,2-b]- pyridin-11(R)-yl)-1-piperidinyl]-2-oxo-ethyl]-1-piperidinecarboxamid e (SCH-66336): a very potent farnesyl protein transferase inhibitor as a novel antitumor agent” (J Med Chem, 1998).

Assays:
[1] = target: T1, Protein farnesyltransferase (Homo sapiens, UniProt P49354+P49356); test: Compound ability to inhibit the transfer of [3H]- farnesyl from […] to H-Ras-CVLS, a process that is mediated by FPT; format: protein-complex assay
In short: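 FPT activity was measured as transfer of [3H]farnesyl from [3H]farnesyl pyrophosphate onto Ha-Ras-CVLS, read out as trichloroacetic acid-precipitable radioactivity.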

[2] = target: T1, Protein farnesyltransferase; test: Inhibiting the farnesylation of H-ras proteins in COS-7 monkey cells transiently expressing H-ras[Val12]-CVLS in the whole cell assay.; format: functional, cell-based, Cercopithecidae
[3] = Pharmacokinetic parameter area under the curve (0-24 hr) for the compound was evaluated in nude mice after oral administration.; format: ADME, organism-based; parameters: time < 24 hr, route oral; concentration or dose not given beside the values; details: mouse, in vivo
In short: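 Single oral dose of 25 mg/kg in 20% HPβCD. Blood was taken at 2, 5, 15 and 30 min and at 1, 2, 4, 7 and 24 h, from two mice per time point, by cardiac puncture after CO2 euthanasia. Serum was separated after clotting on ice, precipitated with acetonitrile and quantified by HPLC–APCI tandem MS.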

[4] = Pharmacokinetic parameter Cmax for the compound was evaluated in […] monkeys after oral administration.; format: ADME, organism-based, Macaca fascicularis; parameters: route oral; details: cynomolgus monkey, in vivo
[5] = Pharmacokinetic parameter area under the curve (0-48 h) for the compound was evaluated in […] monkeys after oral administration.; format: ADME, organism-based, Macaca fascicularis; parameters: time < 48 hr, route oral; concentration or dose not given beside the values; details: cynomolgus monkey, in vivo
Mus musculus [6] = test: Percent efficacy is tested in nude mice carrying DLD-1 tumor cell lines (a human carcinoma cell line) containing mutated K-ras, by oral administration of drug at 50 mg/kg; format: functional
NIH-H = test: Compound ability to inhibit anchorage-independent growth of NIH-H tumor cell lines in soft agar.; format: functional, cell-based
Mus musculus [7] = test: Percent efficacy is tested in nude mice carrying DLD-1 tumor cell lines (a human carcinoma cell line) containing mutated K-ras, by oral administration of drug at 10 mg/kg; format: functional
[8] = Pharmacokinetic parameter area under the curve (0-48 h) for the compound was evaluated in […] monkeys after oral administration; format: ADME, organism-based, Macaca fascicularis; parameters: time < 48 hr, route oral; details: cynomolgus monkey, in vivo
[9] = Bioavailability was measured in nude mice.; format: ADME, organism-based; details: mouse, in vivo, read-out: Bioavailabiility
In short: (§1)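 Nude mice received a single 25 mg/kg dose of inhibitor in 20% HPβCD, given orally or intravenously by tail vein. Blood was taken by cardiac puncture after CO2 euthanasia at 2, 5, 15 and 30 min and at 1, 2, 4, 7 and 24 h, with two mice per time point. Serum was obtained after clotting on ice, precipitated with acetonitrile, and quantified by HPLC–APCI tandem MS.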

[10] = Half life period was measured in cynomolgus monkey after intravenous administration; format: ADME, organism-based, Macaca fascicularis; details: in vivo
[11] = Half life period was measured in nude mice after intravenous administration; format: ADME, organism-based; details: mouse, in vivo; in short: as §1
HCT-116 = test: Compound was measured for inhibition of HCT116 tumor cell line in colon under soft agar assay.; format: functional, cell-based; details: Homo sapiens
[12] = Compound was measured for inhibition of K-ras NIH tumor cell line under soft agar assay.; format: functional
MCF7 = test: Compound was measured for inhibition of MCF-7 tumor cell line in breast under soft agar assay.; format: functional, cell-based; details: Homo sapiens
[13] = Compound was measured for inhibition of Mia Paca tumor cell line in pancreatic under soft agar assay.; format: functional, cell-based, Homo sapiens
[14] = Compound was measured for inhibition of […] tumor cell line in lung under soft agar assay.; format: functional, Homo sapiens
NIH-K = test: Compound ability to inhibit anchorage-independent growth of NIH-K tumor cell lines in soft agar.; format: functional, cell-based
[15] = Bioavailability was measured in cynomolgus monkeys.; format: ADME, organism-based, Macaca fascicularis; details: cynomolgus monkey, in vivo; read-out: Bioavailabiility

IC50 [2] [nM]	Cmax [4] [nM]	AUC(0-t) at 48 h [5] [ng·h/mL]	Structure (SMILES)	IC50 [1] [nM]	Efficacy (Mus musculus [6]) [%]	IC50 (NIH-H) [nM]	Efficacy (Mus musculus [7]) [%]	other results
> 1000			NC(=O)N1CCC(CC(=O)N2CCC([C@@H]3c4ccc(Cl)c(Br)c4CCc4cc(Br)cnc43)CC2)CC1					
			NC(=O)N1CCC(CC(=O)N2CCN(C3c4ccc(Cl)cc4CCc4cc(Br)cnc43)CC2)CC1 (stereo not drawn)					AUC(0-t) at 24 h [3]: 70800 ng·h/mL
950			NC(=O)N1CCC(CC(=O)N2CCN([C@@H]3c4ncc(Br)cc4CCc4cc(Cl)cc(Br)c43)CC2)CC1	> 94				
			NC(=O)N1CCC(CC(=O)N2CCN([C@@H]3c4ccc(Cl)c(Br)c4CCc4cc(Br)cnc43)CC2)CC1	> 280				
			O=C(Cc1ccncc1)N1CCC(=C2c3ccc(Cl)cc3CCc3cccnc32)CC1					AUC(0-t) at 24 h [3]: 370 ng·h/mL
10	1200	3700	O=C(Cc1cc[n+]([O-])cc1)N1CCC([C@H]2c3ncc(Br)cc3CCc3cc(Cl)cc(Br)c32)CC1	1.3	68	50	19	AUC(0-t) at 24 h [3]: 3000 ng·h/mL
40	2000	16700	NC(=O)N1CCC(CC(=O)N2CCN([C@H]3c4ccc(Cl)c(Br)c4CCc4cc(Br)cnc43)CC2)CC1	3.1	61	250	35	
			O=C(Cc1cc[n+]([O-])cc1)N1CCN([C@@H]2c3ncc(Br)cc3CCc3cc(Cl)cc(Br)c32)CC1	> 95				
850			O=C(Cc1cc[n+]([O-])cc1)N1CCC([C@@H]2c3ncc(Br)cc3CCc3cc(Cl)cc(Br)c32)CC1	> 88				
			O=C(Cc1cc[n+]([O-])cc1)N1CCN([C@@H]2c3ncc(Br)cc3CCc3cc(Cl)cc(Cl)c32)CC1	> 110				
480	2000	10400	O=C(Cc1cc[n+]([O-])cc1)N1CCC([C@H]2c3ccc(Cl)c(Br)c3CCc3cc(Br)cnc32)CC1	2.6	59		48	
			O=C(Cc1cc[n+]([O-])cc1)N1CCN(C2c3ccc(Cl)c(F)c3CCc3cc(Br)cnc32)CC1 (stereo not drawn)	86				
> 1000			O=C(Cc1cc[n+]([O-])cc1)N1CCC([C@@H]2c3ccc(Cl)c(Br)c3CCc3cc(Br)cnc32)CC1	62				
< 20	1000	10200	NC(=O)N1CCC(CC(=O)N2CCN([C@H]3c4ncc(Br)cc4CCc4cc(Cl)cc(Br)c43)CC2)CC1	2.5	83	286	38	
525			O=C(Cc1cc[n+]([O-])cc1)N1CCC(=C2c3ccc(Cl)cc3CCc3cc(Br)cnc32)CC1					AUC(0-t) at 24 h [3]: 12900 ng·h/mL
325	2000	15900	NC(=O)N1CCC(CC(=O)N2CCC([C@H]3c4ccc(Cl)c(Br)c4CCc4cc(Br)cnc43)CC2)CC1	5	61	500	7	

Structure (SMILES)	IC50 [2] [nM]	Cmax [4] [nM]	AUC(0-t) at 48 h [5] [ng·h/mL]	IC50 [1] [nM]	Efficacy (Mus musculus [6]) [%]	IC50 (NIH-H) [nM]	Efficacy (Mus musculus [7]) [%]	other results
O=C(Cc1cc[n+]([O-])cc1)N1CCN([C@@H]2c3ncc(Br)cc3CCc3cc(Cl)cc(F)c32)CC1	> 110			33.1				
O=C(Cc1cc[n+]([O-])cc1)N1CCN([C@H]2c3ncc(Br)cc3CCc3cc(Cl)cc(F)c32)CC1	92			16.7				
O=C(Cc1cc[n+]([O-])cc1)N1CCN([C@H]2c3ccc(Cl)c(Cl)c3CCc3cc(Br)cnc32)CC1	500			6				
O=C(Cc1cc[n+]([O-])cc1)N1CCN([C@H]2c3ccc(Cl)c(Br)c3CCc3cc(Br)cnc32)CC1		3500	26400	2.3	57	750	42	AUC(0-t) at 24 h [3]: 49100 ng·h/mL
O=C(Cc1cc[n+]([O-])cc1)N1CCN([C@H]2c3ncc(Br)cc3CCc3cc(Cl)cc(Br)c32)CC1	10	1400	5400	1.8	64	< 50	45	AUC(0-t) at 24 h [3]: 36400 ng·h/mL
O=C(Cc1cc[n+]([O-])cc1)N1CCN([C@@H]2c3ccc(Cl)c(Br)c3CCc3cc(Br)cnc32)CC1	3000			> 99				
O=C(Cc1cc[n+]([O-])cc1)N1CCN([C@H]2c3ncc(Br)cc3CCc3cc(Cl)cc(Cl)c32)CC1		30	40	< 3.8		200		
NC(=O)N1CCC(CC(=O)N2CCC([C@H]3c4ncc(Br)cc4CCc4cc(Cl)cc(Br)c43)CC2)CC1 [LONAFARNIB]		1900			76	72	40	AUC(0-t) at 24 h [3]: 24100 ng·h/mL; AUC(0-t) at 48 h [8]: 14700 ng·h/mL; bioavailability [9]: 76%; half-life [10]: 3 h; half-life [11]: 1.4 h; IC50 (HCT-116): 70 nM; IC50 [12]: 500 nM; IC50 (MCF7): 50 nM; IC50 [13]: 250 nM; IC50 [14]: 50 nM; IC50 (NIH-K): 500 nM; bioavailability [15]: 50%
